Laboratory results taken from ChEMBL document CHEMBL1122629, “Potent and selective antagonists of the antidiuretic responses to arginine-vasopressin based on modifications of [1-(beta-mercapto-beta,beta-pentamethylenepropionic acid),2-D-isoleucine,4- valine]arginine-vasopressin at position 4” (J Med Chem, 1984).

How the values were obtained:
Rattus norvegicus [1] = species: Rattus norvegicus; test: Anti-oxytocic activity on isolated rat uterus in absence of Mg2+. pA2 value is negative logarithm of effective dose (ED); format: functional; details: read-out: pA2 (converted)
Procedure, shortened: (§1)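 Isolated rat uterus, with USP posterior pituitary reference standard as agonist. Antagonism expressed as pA2.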

Rattus norvegicus [2] = test: Evaluated in vivo for logarithm effective dose (ED); format: functional, organism-based
Rattus norvegicus [3] = species: Rattus norvegicus; test: Anti-oxytocic activity on isolated rat uterus in presence of 0.5 mM of Mg2+. pA2 value is negative logarithm of effective dose (ED); format: functional; details: read-out: pA2 (converted); procedure, shortened: as §1
Rattus norvegicus [4] = species: Rattus norvegicus; test: Antidiuretic activity in rats and pA2 value is negative logarithm of effective dose (ED); format: functional, organism-based; details: Urine, read-out: pA2 (converted)
Procedure, shortened: (§2)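 Antidiuretic assay in rats under ethanol anaesthesia against the USP posterior pituitary reference standard. Standard given 20 min after antagonist, or 10 min for analogues lacking agonism. Each peptide given at a high and a low dose. ED is the dose (nmol/kg) that cuts the response to 2x units of agonist to the response to 1x unit given before antagonist. […] Means ± SE, n assays.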

Rattus norvegicus [5] = test: In vivo antidiuretic activity in rat measured as dose that reduced the response seen with 2x units of agonist to equal the response seen with 1x unit of agonist administered before antagonist; format: functional, Urine; procedure, shortened: as §2
Rattus norvegicus [6] = test: In vivo anti-vasopressor activity in phenoxybenzamine-treated rats under urethane anesthesia is measured as effective dose; format: functional
Procedure, shortened: (§3)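 Intravenous vasopressor assay in phenoxybenzamine-treated rats under urethane anaesthesia, agonist USP posterior pituitary reference standard. ED is the dose (nmol/kg) that reduces the response to 2x units of agonist to that of 1x unit given before antagonist. […] Means ± SE, number of assays given.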

[7] = Ratio of anti-vasopressor ED50 to antiantidiuretic ED50; format: functional, Urine
Procedure, shortened: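 Ratio of antivasopressor ED to antiantidiuretic ED. Each ED is the dose (nmol/kg) that lowers the response to 2x units of agonist to that of 1x unit before antagonist. Measured in rats: vasopressor assay in phenoxybenzamine-treated, urethane-anaesthetised animals; antidiuretic assay under ethanol anaesthesia.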

Rattus norvegicus [8] = species: Rattus norvegicus; test: Anti-oxytocic activity in rat uterus pA2 value is negative logarithm of effective dose (ED); format: functional, organism-based; details: read-out: pA2 (converted)
Rattus norvegicus [9] = species: Rattus norvegicus; test: Anti-oxytocic activity in rat uterus and effective dose (ED) was reported.; format: functional
Procedure, shortened: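 Rat uterus in situ, with synthetic oxytocin as agonist. ED is the dose (nmol/kg) that lowers the response to 2x units of agonist to that of 1x unit given before antagonist.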

Rattus norvegicus [10] = test: Compound was evaluated in vivo for anti-vasopressor activity in rats and pA2 value is negative logarithm of effective dose (ED); format: functional, organism-based; details: read-out: pA2 (converted); procedure, shortened: as §3

CC[C@@H](C)[C@H]1NC(=O)CC2(CCCCC2)SSC[C@@H](C(=O)N2CCC[C@H]2C(=O)N[C@@H](CCCN=C(N)N)C(=O)NCC(N)=O)NC(=O)[C@H](CC(N)=O)NC(=O)[C@H](CCCN)NC(=O)[C@H](Cc2ccccc2)NC1=O [listing 1 of 2 here]
Kb (Rattus norvegicus [1]): 26.9 nM
in vivo pA2 effective dose (as concentration) (Rattus norvegicus [2]): 174 nM
Kb (Rattus norvegicus [3]): 195 nM
Kb (Rattus norvegicus [4]): 347 nM

CC[C@@H](C)[C@H]1NC(=O)CC2(CCCCC2)SSC[C@@H](C(=O)N2CCC[C@H]2C(=O)N[C@@H](CCCN=C(N)N)C(=O)NCC(N)=O)NC(=O)[C@H](CC(N)=O)NC(=O)[C@H](CCCN)NC(=O)[C@H](Cc2ccccc2)NC1=O [listing 2 of 2 here]
ED (Rattus norvegicus [5]): 49 nmol/kg
ED (Rattus norvegicus [6]): 11.9 nmol/kg
Ratio [7]: 0.24

NC(=O)CNC(=O)[C@H](CCCN=C(N)N)NC(=O)[C@@H]1CCCN1C(=O)[C@@H]1CSSC2(CCCCC2)CC(=O)N[C@H](Cc2ccccc2)C(=O)N[C@@H](Cc2ccccc2)C(=O)N[C@@H](CO)C(=O)N[C@@H](CC(N)=O)C(=O)N1 [listing 1 of 2 here]
Kb (Rattus norvegicus [8]): 200 nM
Kb (Rattus norvegicus [1]): 22.9 nM
in vivo pA2 effective dose (as concentration) (Rattus norvegicus [2]): 23.4 nM
Kb (Rattus norvegicus [3]): 14.8 nM
Kb (Rattus norvegicus [4]): 46.8 nM

NC(=O)CNC(=O)[C@H](CCCN=C(N)N)NC(=O)[C@@H]1CCCN1C(=O)[C@@H]1CSSC2(CCCCC2)CC(=O)N[C@H](Cc2ccccc2)C(=O)N[C@@H](Cc2ccccc2)C(=O)N[C@@H](CO)C(=O)N[C@@H](CC(N)=O)C(=O)N1 [listing 2 of 2 here]
ED (Rattus norvegicus [5]): 3.9 nmol/kg
ED (Rattus norvegicus [9]): 13 nmol/kg
ED (Rattus norvegicus [6]): 1.6 nmol/kg
Ratio [7]: 0.41

CC[C@@H](C)[C@H]1NC(=O)CC2(CCCCC2)SSC[C@@H](C(=O)N2CCC[C@H]2C(=O)N[C@@H](CCCN=C(N)N)C(=O)NCC(N)=O)NC(=O)[C@H](CC(N)=O)NC(=O)[C@H](C)NC(=O)[C@H](Cc2ccccc2)NC1=O [listing 1 of 2 here]
Kb (Rattus norvegicus [8]): 724 nM
Kb (Rattus norvegicus [1]): 31.6 nM
Kb (Rattus norvegicus [10]): 933 nM
Kb (Rattus norvegicus [3]): 33.9 nM
Kb (Rattus norvegicus [4]): 17.4 nM

CC[C@@H](C)[C@H]1NC(=O)CC2(CCCCC2)SSC[C@@H](C(=O)N2CCC[C@H]2C(=O)N[C@@H](CCCN=C(N)N)C(=O)NCC(N)=O)NC(=O)[C@H](CC(N)=O)NC(=O)[C@H](C)NC(=O)[C@H](Cc2ccccc2)NC1=O [listing 2 of 2 here]
ED (Rattus norvegicus [5]): 1.7 nmol/kg
ED (Rattus norvegicus [9]): 57 nmol/kg
ED (Rattus norvegicus [6]): 66 nmol/kg
Ratio [7]: 39

CCC[C@@H]1NC(=O)[C@H](Cc2ccccc2)NC(=O)[C@@H]([C@H](C)CC)NC(=O)CC2(CCCCC2)SSC[C@@H](C(=O)N2CCC[C@H]2C(=O)N[C@@H](CCCN=C(N)N)C(=O)NCC(N)=O)NC(=O)[C@H](CC(N)=O)NC1=O [listing 1 of 2 here]
Kb (Rattus norvegicus [8]): 295 nM
Kb (Rattus norvegicus [1]): 14.8 nM
in vivo pA2 effective dose (as concentration) (Rattus norvegicus [2]): 110 nM
Kb (Rattus norvegicus [3]): 15.8 nM
Kb (Rattus norvegicus [4]): 97.7 nM

CCC[C@@H]1NC(=O)[C@H](Cc2ccccc2)NC(=O)[C@@H]([C@H](C)CC)NC(=O)CC2(CCCCC2)SSC[C@@H](C(=O)N2CCC[C@H]2C(=O)N[C@@H](CCCN=C(N)N)C(=O)NCC(N)=O)NC(=O)[C@H](CC(N)=O)NC1=O [listing 2 of 2 here]
ED (Rattus norvegicus [5]): 7 nmol/kg
ED (Rattus norvegicus [9]): 22 nmol/kg
ED (Rattus norvegicus [6]): 8.2 nmol/kg
Ratio [7]: 1.2

CC[C@@H]1NC(=O)[C@H](Cc2ccccc2)NC(=O)[C@@H]([C@H](C)CC)NC(=O)CC2(CCCCC2)SSC[C@@H](C(=O)N2CCC[C@H]2C(=O)N[C@@H](CCCN=C(N)N)C(=O)NCC(N)=O)NC(=O)[C@H](CC(N)=O)NC1=O
ED (Rattus norvegicus [5]): 0.41 nmol/kg
ED (Rattus norvegicus [9]): 19 nmol/kg
ED (Rattus norvegicus [6]): 12 nmol/kg
Ratio [7]: 29

CC[C@@H](C)[C@H]1NC(=O)CC2(CCCCC2)SSC[C@@H](C(=O)N2CCC[C@H]2C(=O)N[C@@H](CCCN=C(N)N)C(=O)NCC(N)=O)NC(=O)[C@H](CC(N)=O)NC(=O)[C@H](CC(N)=O)NC(=O)[C@H](Cc2ccccc2)NC1=O [listing 1 of 2 here]
Kb (Rattus norvegicus [1]): 11.7 nM
in vivo pA2 effective dose (as concentration) (Rattus norvegicus [2]): 55 nM
Kb (Rattus norvegicus [3]): 39.8 nM
Kb (Rattus norvegicus [4]): 309 nM

CC[C@@H](C)[C@H]1NC(=O)CC2(CCCCC2)SSC[C@@H](C(=O)N2CCC[C@H]2C(=O)N[C@@H](CCCN=C(N)N)C(=O)NCC(N)=O)NC(=O)[C@H](CC(N)=O)NC(=O)[C@H](CC(N)=O)NC(=O)[C@H](Cc2ccccc2)NC1=O [listing 2 of 2 here]
ED (Rattus norvegicus [5]): 25 nmol/kg
ED (Rattus norvegicus [6]): 3.9 nmol/kg
Ratio [7]: 0.16

CC[C@@H](C)[C@H]1NC(=O)CC2(CCCCC2)SSC[C@@H](C(=O)N2CCC[C@H]2C(=O)N[C@@H](CCCN=C(N)N)C(=O)NCC(N)=O)NC(=O)[C@H](CC(N)=O)NC(=O)[C@H]([C@@H](C)O)NC(=O)[C@H](Cc2ccccc2)NC1=O
ED (Rattus norvegicus [5]): 0.88 nmol/kg
ED (Rattus norvegicus [9]): 9.5 nmol/kg
ED (Rattus norvegicus [6]): 10.5 nmol/kg
Ratio [7]: 12
